This note sets out measurements from ChEMBL document CHEMBL1149288, “Effects of substitution on the pyrrole N atom in derivatives of tetrahydronaltrindole, tetrahydrooxymorphindole, and a related 4,5-epoxyphenylpyrrolomorphinan” (J Med Chem, 2004).

The target of experiment [1] is T1, Mu-type opioid receptor (Homo sapiens, UniProt P35372). Description: Displacement of [3H]DAMGO from human recombinant mu opioid receptor expressed in CHO cells. The format is cell-based. Summed up: (§1)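 Radioligand displacement was run on human recombinant receptors expressed in CHO cells. The labels were [3H]DAMGO for MOR and [3H]U69593 for KOR. Values are the mean of two experiments, each in triplicate.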
T1 sequence (P35372 whole entry): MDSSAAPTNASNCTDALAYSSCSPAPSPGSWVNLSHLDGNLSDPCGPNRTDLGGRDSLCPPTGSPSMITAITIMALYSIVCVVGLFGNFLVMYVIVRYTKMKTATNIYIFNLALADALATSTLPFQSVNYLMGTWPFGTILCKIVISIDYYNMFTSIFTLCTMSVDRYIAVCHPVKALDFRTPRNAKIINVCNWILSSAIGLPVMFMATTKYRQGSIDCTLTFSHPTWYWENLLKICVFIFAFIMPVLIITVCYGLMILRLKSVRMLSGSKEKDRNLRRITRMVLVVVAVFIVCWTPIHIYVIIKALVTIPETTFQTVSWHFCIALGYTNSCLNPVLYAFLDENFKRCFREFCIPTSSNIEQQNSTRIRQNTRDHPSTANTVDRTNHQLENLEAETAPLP
(In a radioligand displacement assay an active substance lowers the binding of a labelled ligand.)

The target of experiment [2] is T2, Kappa-type opioid receptor (Homo sapiens, UniProt P41145). Description: Displacement of [3H]U-69593 from human recombinant kappa opioid receptor expressed in CHO cells. The format is cell-based. The method in brief:
as §1

In experiment [3] the target is T3, Delta-type opioid receptor (Homo sapiens, UniProt P41143). Description: Displacement of [3H]Cl-DPDPE from human recombinant delta opioid receptor expressed in CHO cells. The experiment is classed as cell-based.
T3 sequence (P41143 whole entry): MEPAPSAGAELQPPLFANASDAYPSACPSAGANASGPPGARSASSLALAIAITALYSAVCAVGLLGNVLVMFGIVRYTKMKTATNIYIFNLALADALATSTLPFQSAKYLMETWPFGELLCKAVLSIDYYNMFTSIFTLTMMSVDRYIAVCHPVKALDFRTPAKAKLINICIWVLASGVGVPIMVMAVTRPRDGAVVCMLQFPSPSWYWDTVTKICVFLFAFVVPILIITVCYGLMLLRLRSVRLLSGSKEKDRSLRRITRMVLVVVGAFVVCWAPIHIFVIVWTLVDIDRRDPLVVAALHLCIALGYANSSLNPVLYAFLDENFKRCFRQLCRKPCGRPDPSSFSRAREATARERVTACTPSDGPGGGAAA
The target of experiment [4] is T1, Mu-type opioid receptor. Description: Activity at human recombinant mu opioid receptor expressed in CHO cells by [35S]GTP-gamma-S binding assay. The format is functional, cell-based. The method in brief:
(§2)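 Human recombinant opioid receptors expressed in CHO cells. Agonist-stimulated [35S]GTPγS binding was measured and efficacy was referenced to DAMGO (MOR) or U69593 (KOR). Values are means of five or six experiments.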
Background: GTPγS is a poorly hydrolysed GTP analogue; its binding reports G protein activation.

The target of experiment [5] is T2, Kappa-type opioid receptor. Description: Activity at human recombinant kappa opioid receptor expressed in CHO cells by [35S]GTPgammaS binding assay. The format is functional, cell-based. The method in brief: as §2
The target of experiment [6] is T3, Delta-type opioid receptor. Conditions: CHO.
Experiment [7] addresses T1, Mu-type opioid receptor. Description: Activity at human recombinant mu opioid receptor expressed in CHO cells by [35S]GTPgammaS binding assay relative to DAMGO. The format is functional, cell-based. Summed up:
as §2

The target in experiment [8] is T2, Kappa-type opioid receptor. Description: Activity at human recombinant kappa opioid receptor expressed in CHO cells by [35S]GTP-gamma-S binding assay relative to U69593. The format is functional, cell-based. The method in brief: as §2
In experiment [9] the test system is Mus musculus. Description: Antinociceptive activity in sc dosed mouse. The format is functional. The method in brief: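 Antinociception was measured in the mouse PPQ-induced abdominal stretch assay after sc dosing.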
The test system of experiment [10] is Mus musculus. Description: Antagonism of SNC80-induced antinociceptive effect in sc dosed mouse assessed by phenylquinone-induced abdominal stretch assay. The experiment is classed as functional, organism-based. Particulars: Abdomen. Summed up:
(§3)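 Mouse phenylquinone (PPQ) abdominal stretch assay. The test compound was given sc, and its antagonism of SNC80-induced antinociception was scored as percent antagonism of the agonist effect.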

Experiment [11] has as its system Mus musculus. Description: Reversal of SNC80-induced antinociceptive effect in mouse assessed by phenylquinone-induced abdominal stretch assay at […], icv administered 24 hrs before SNC80. The experiment is classed as functional, Abdomen.
Experiment [12] is filed under the species Mus musculus. Description: Reversal of 1'-benzyl-6,7-didehydro-3,14-dihydroxy-4,5alpha-epoxy-17-methyl-4',5',6',7'-tetrahydroindolo[2',3':6,7]morphinan-induced antinociceptive activity in mouse. The format is functional.
Experiment [13] has as its system Mus musculus. Description: Antagonism of SNC80-induced antinociceptive effect in mouse assessed by phenylquinone-induced abdominal stretch assay at 1 mg/kg, sc. The experiment is classed as functional, Abdomen. Also noted: scale not given: the % may be the effect or the level left. Particulars: route subcutaneous. The method in brief:
as §3

In experiment [14] the test system is Mus musculus. Description: Antagonism of 1'-benzyl-6,7-didehydro-3,14-dihydroxy-4,5alpha-epoxy-17-methyl-4',5',6',7'-tetrahydroindolo[2',3':6,7]morphinan-induced antinociceptive activity in mouse at 30 mg/kg, sc. The format is functional. More on the design: scale not given: the % may be the effect or the level left. Particulars: route subcutaneous.
For the next experiment, the system named is Rattus norvegicus. Description: Prevention of SNC80-induced convulsions in Sprague-Dawley rat at 10 mg/kg, sc administered 20 mins before SNC80. The experiment is classed as functional, organism-based. Also noted: dose 10 mg/kg. Summed up: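 The test compound was given at 10 mg/kg sc 20 min before SNC80 (32 mg/kg), and prevention of SNC80-mediated convulsions was scored.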

The test system of experiment [15] is Mus musculus. Description: Antagonism of SNC80-induced antinociceptive effect in mouse assessed by phenylquinone-induced abdominal stretch assay at 3 mg/kg, sc. The experiment is classed as functional, Abdomen. More on the design: scale not given: the % may be the effect or the level left. Conditions: route subcutaneous. The method in brief: as §3
The test system of experiment [16] is Mus musculus. Description: Antagonism of SNC80-induced antinociceptive effect in mouse assessed by phenylquinone-induced abdominal stretch assay at 10 mg/kg, sc. The format is functional, Abdomen. More on the design: scale not given: the % may be the effect or the level left. Particulars: route subcutaneous. Summed up: as §3

One may read the Ki as the equilibrium dissociation constant of an inhibitor or competing ligand from its target. In general, EC50 refers to the concentration at which the effect is half-maximal. Broadly, the ED50 is the midpoint of the dose-response relation.

Molecules are shown by their SMILES. Calls of active or inactive are those of the source. No cut-off for these calls is given here.

T2 sequence (P41145 whole entry): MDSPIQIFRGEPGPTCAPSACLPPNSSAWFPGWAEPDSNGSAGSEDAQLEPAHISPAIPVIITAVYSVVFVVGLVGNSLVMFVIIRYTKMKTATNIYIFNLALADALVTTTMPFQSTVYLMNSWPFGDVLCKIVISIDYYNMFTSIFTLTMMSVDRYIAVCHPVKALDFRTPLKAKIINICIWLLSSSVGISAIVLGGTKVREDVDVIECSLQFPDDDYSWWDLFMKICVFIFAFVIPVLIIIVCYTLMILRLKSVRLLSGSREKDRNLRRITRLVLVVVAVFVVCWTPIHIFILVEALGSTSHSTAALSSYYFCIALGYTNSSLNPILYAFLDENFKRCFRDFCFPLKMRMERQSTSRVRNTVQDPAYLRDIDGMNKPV

Take `Cn1cc(-c2ccccc2)c2c1[C@@H]1Oc3c(O)ccc4c3[C@@]13CCN(CC1CC1)C(C4)[C@]3(O)C2`: the Ki came to 7.6 nM at Mu-type opioid receptor [1], 18.5 nM in [2] and 3.35 nM in experiment [3]. Further, the Ke at Mu-type opioid receptor [4] came out at 4.04 nM; in experiment [5], 34.1 nM; in experiment [6], 0.62 nM.
For `Oc1ccc2c3c1O[C@H]1c4c(c5c(n4CC4CC4)CCCC5)C[C@@]4(O)C(C2)N(CC2CC2)CC[C@]314`, the results for the Ki (on Mu-type opioid receptor [1]; in experiment [2]) were 2.52 nM and 2.51 nM, respectively. The Ke in experiment [5] came to 11.8 nM.
`CN1CC[C@]23c4c5ccc(O)c4O[C@H]2c2c(c4c(n2Cc2ccccc2)CCCC4)C[C@@]3(O)C1C5`: the results for the Ki (at Mu-type opioid receptor [1]; in experiment [2]) were 88.9 nM and 289 nM, respectively. The EC50 at Mu-type opioid receptor [4] is 732 nM; in [5] it was 1750 nM. Also, the Activity on Mu-type opioid receptor [7] was 44%; in experiment [8], 43%; in the experiment with Mus musculus [11] it was over 50%. The same compound had an ED50 in the experiment on Mus musculus [9] of 5.1 mg/kg. For the same compound, in the experiment with Mus musculus [10], the outcome was inactive.
Regarding `CCn1c2c(c3c1[C@@H]1Oc4c(O)ccc5c4[C@@]14CCN(CC1CC1)C(C5)[C@]4(O)C3)CCCC2`, the values for the Ki (on Mu-type opioid receptor [1]; in experiment [2]) were 5.06 nM and 7.38 nM, respectively. In addition, the Ke on Mu-type opioid receptor [4] was 5.32 nM. Also, the EC50 in [5] came out at 14.3 nM. For the same compound, the Activity in experiment [8] turned out to be 63%.
For the compound `Oc1ccc2c3c1O[C@H]1c4c(c5c(n4CCc4ccccc4)CCCC5)C[C@@]4(O)C(C2)N(CC2CC2)CC[C@]314`, the Ki at Mu-type opioid receptor [1] was 7.46 nM. Also, the Ke on Mu-type opioid receptor [4] turned out to be 5.66 nM. The EC50 in experiment [5] was determined as 13.8 nM. In addition, in experiment [8], the Activity was found to be 76%.
As to `O=C1CC[C@@]2(O)[C@H]3Cc4ccc(O)c5c4[C@@]2(CCN3CC2CC2)[C@H]1O5` [NALTREXONE], the AD50 in the experiment listed under Mus musculus [12] turned out to be 0.02 mg/kg.
`Oc1ccc2c3c1O[C@H]1c4c(c5ccccc5n4Cc4ccccc4)C[C@@]4(O)C(C2)N(CC2CC2)CC[C@]314`: in the experiment with Mus musculus [13], the Activity turned out to be 57%.
Take `CN1CC[C@]23c4c5ccc(O)c4O[C@H]2c2c(c4c(n2CCc2ccccc2)CCCC4)C[C@@]3(O)C1C5`: the figures for the Ki (on Mu-type opioid receptor [1]; in experiment [2]) were 15.4 nM and 163 nM, respectively. The EC50 was found to be 175 nM at Mu-type opioid receptor [4] and 131 nM in [5]. Moreover, the Activity at Mu-type opioid receptor [7] was found to be 71%; in [8], 76%.
As to `CN1CC[C@]23c4c5ccc(O)c4O[C@H]2c2c(c4c(n2CC2CCCCC2)CCCC4)C[C@@]3(O)C1C5`, the Ki on Mu-type opioid receptor [1] stood at 17.9 nM; in experiment [2], 262 nM. For the same compound, the EC50 at Mu-type opioid receptor [4] stood at 130 nM; in experiment [5], 153 nM. Besides, the Activity amounted to 57% on Mu-type opioid receptor [7] and 85% in [8].
`CN1CC[C@]23c4c5ccc(O)c4O[C@H]2c2c(c4c(n2C)CCCC4)C[C@@]3(O)C1C5`: the Ki in experiment [2] was 89.1 nM. The EC50 at Mu-type opioid receptor [4] was 222 nM; in experiment [5] it was 97.2 nM. The results for the Activity (on Mu-type opioid receptor [7]; in experiment [8]) were 39% and 69%, respectively.
Consider `CCn1cc(-c2ccccc2)c2c1[C@@H]1Oc3c(O)ccc4c3[C@@]13CCN(CC1CC1)C(C4)[C@]3(O)C2`, for which the results for the Ki (at Mu-type opioid receptor [1]; in experiment [2]; in [3]) were 8.75 nM, 24.3 nM and 2.95 nM, respectively. Further, the Ke on Mu-type opioid receptor [4] came out at 10.7 nM; in experiment [5], 44 nM; in experiment [6], 0.72 nM.
Regarding `Cn1c2c(c3c1[C@@H]1Oc4c(O)ccc5c4[C@@]14CCN(CC1CC1)[C@H](C5)[C@]4(O)C3)CCCC2`, the Ki at Mu-type opioid receptor [1] was 5.76 nM; in experiment [2], 4.11 nM. For the same compound, the Ke amounted to 4.3 nM at Mu-type opioid receptor [4] and 12.2 nM in experiment [5].
As for `CCn1c2c(c3c1[C@@H]1Oc4c(O)ccc5c4[C@@]14CCN(C)C(C5)[C@]4(O)C3)CCCC2`, the Ki was determined as 25.8 nM on Mu-type opioid receptor [1] and 168 nM in experiment [2]. The EC50 at Mu-type opioid receptor [4] amounted to 175 nM; in experiment [5], 98.2 nM. In addition, the Activity was found to be 41% on Mu-type opioid receptor [7] and 66% in experiment [8].
`Oc1ccc2c3c1O[C@H]1c4[nH]c5ccccc5c4C[C@@]4(O)[C@@H](C2)N(CC2CC2)CC[C@]314` [NALTRINDOLE]: in the experiment with Mus musculus [14], the Activity came out at 40%.
Regarding `Oc1ccc2c3c1O[C@H]1c4c(c5c(n4CC4CCCCC4)CCCC5)C[C@@]4(O)C(C2)N(CC2CC2)CC[C@]314`, the results for the Ki (on Mu-type opioid receptor [1]; in experiment [2]) were 18.5 nM and 24.9 nM, respectively. The Ke at Mu-type opioid receptor [4] came out at 11.6 nM. For the same compound, in experiment [5], the EC50 is 54.3 nM. Moreover, the Activity in experiment [8] amounted to 84%.
Consider `Oc1ccc2c3c1O[C@H]1c4c(c5c(n4Cc4ccccc4)CCCC5)C[C@@]4(O)C(C2)N(CC2CC2)CC[C@]314`, for which the figures for the inhibitory constant (Ki) (at Mu-type opioid receptor [1]; in experiment [2]; in experiment [3]) were 5.39 nM, 6.29 nM and 2.94 nM, respectively. Moreover, the Ke at Mu-type opioid receptor [4] was found to be 8.13 nM; in experiment [5], 49.8 nM; in experiment [6] it was 2.23 nM. For the same compound, in the experiment with Rattus norvegicus, the outcome was Active. For the same compound, the Activity in the experiment on Mus musculus [15] and in the experiment on Mus musculus [16] was 54% in each case.
